In PMC2172834 (The Journal of Cell Biology, 2003):

T1: Bcl-w ΔC10 (Homo sapiens, UniProt Q92843, A128E/C29S)
T1 sequence (Q92843 1-183 C29S/A128E limits assumed): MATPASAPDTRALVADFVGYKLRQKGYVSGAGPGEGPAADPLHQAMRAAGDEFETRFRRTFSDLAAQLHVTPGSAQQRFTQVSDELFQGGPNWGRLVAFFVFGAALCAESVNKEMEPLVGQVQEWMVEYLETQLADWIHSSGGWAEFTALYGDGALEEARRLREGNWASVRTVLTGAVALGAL

T2: L94ABH3, 26-mer Bim BH3 peptide with L94A (mouse, L94A (stands in the printed letters))
T2 peptide: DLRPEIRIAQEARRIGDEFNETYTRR

B1: BimLΔC27 (recombinant BimL lacking its COOH-terminal hydrophobic 27 amino acids) (domain or fragment, mouse, UniProt O54918-2 1-113, looked up)
chain: MAKQPSDVSSECDREGGQLQPAERPPQLRPGAPTSLQTEPQDRSPAPMSCDKSTQTPSPPCQAFNHYLSAMASIRQSQEEPEDLRPEIRIAQELRRIGDEFNETYTRRVFAND
B2: BimLΔC27: Purified recombinant BimL lacking its COOH-terminal hydrophobic 27 amino acids (protein)
chain: B1 chain
modifications: left off: GST, end not stated, state not stated
B3: Wild-type Bcl-w: prosurvival Bcl-2 family protein, expressed FLAG-tagged (protein)
chain: MATPASAPDTRALVADFVGYKLRQKGYVCGAGPGEGPAADPLHQAMRAAGDEFETRFRRTFSDLAAQLHVTPGSAQQRFTQVSDELFQGGPNWGRLVAFFVFGAALCAESVNKEMEPLVGQVQEWMVAYLETQLADWIHSSGGWAEFTALYGDGALEEARRLREGNWASVRTVLTGAVALGALVTVGAFFASK
modifications: left off: FLAG, N-terminal, kept
B4: Bcl-w ΔC10 (C29S, A128E), His6-tagged recombinant (domain or fragment, UniProt Q92843 1-183, looked up)
chain: T1 sequence (Q92843 1-183 C29S/A128E limits assumed)

How the values were obtained:
[1] = tested on: endogenous Bcl-w in HeLa cells; test: Drug-induced membrane association of endogenous Bcl-w, HeLa cells; assay type: cell-based; details: 24 h, 1.0 μg/ml etoposide (VP16) or 10 nM staurosporine
In short: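 HeLa cells were harvested 24 h after 50 Jm−2 UV, 1.0 μg/ml etoposide or 10 nM staurosporine. Lysis was in HMKEE buffer (Hepes pH 7.2) with 250 mM sucrose and 0.025% digitonin, 10 min on ice. Pellet (13,000 rpm, 2 min, 4°C) was solubilised in RIPA. Soluble and pellet fractions were immunoblotted for endogenous Bcl-w.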

Bcl-w in FDC-P1 cells = test: Damage-induced membrane association of Bcl-w, FDC-P1 cells; assay type: cell-based
In short: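 FDC-P1 or FD/FLAG–Bcl-w cells were given 100 nM staurosporine, 10 Gy γ irradiation or IL-3 withdrawal, in some runs with 50 μM zVAD.fmk. Cells were lysed in HMKEE/250 mM sucrose/0.025% digitonin for 10 min on ice. Pellet (13,000 rpm, 2 min, 4°C) and soluble fractions were separated. Pellet was RIPA-solubilised, with or without alkali treatment, and immunoblotted for Bcl-w.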

FDC-P1 cells = test: Inhibition of apoptosis / cell survival; assay type: cell-based; details: zVAD.fmk with death signals
[2] = target: B4; test: SPR
Bcl-w ΔC10 = target: T1, Bcl-w ΔC10; test: Optical biosensor; assay type: binding
BimEL = test: Coimmunoprecipitation of Bcl-w constructs with BimEL; assay type: binding; details: 35S-labeled lysates, 293T cells
[3] = target: T2, L94ABH3, 26-mer Bim BH3 peptide with …; test: SPR

Molecule: COc1cc([C@@H]2c3cc4c(cc3[C@@H](O[C@@H]3O[C@@H]5CO[C@@H](C)O[C@H]5[C@H](O)[C@H]3O)[C@H]3COC(=O)[C@H]23)OCO4)cc(OC)c1O [etoposide]
- membrane association of endogenous Bcl-w [1]: Damage signals trigger membrane association of endogenous Bcl-w in HeLa cells

Molecule: zVAD.fmk
- recruitment of Bcl-w to the membrane fraction with caspase inhibitor (Bcl-w in FDC-P1 cells; 50 μM zVAD.fmk plus death signals, FD/FLAG–Bcl-w cells): Bcl-w was still recruited into the membrane fraction in response to death signals
- delay of cell death (FDC-P1 cells): delayed cell death

Molecule: CN[C@@H]1C[C@H]2O[C@@](C)([C@@H]1OC)n1c3ccccc3c3c4c(c5c6ccccc6n2c5c31)C(=O)NC4 [staurosporine]
- membrane association of endogenous Bcl-w [1]: Damage signals trigger membrane association of endogenous Bcl-w in HeLa cells
- membrane association of endogenous Bcl-w, alkali-resistant (Bcl-w in FDC-P1 cells; FDC-P1 cells, 100 nM staurosporine): damage signals induce membrane association resistant to alkali treatment

Molecule: B1
- binding result [2]: binds

Molecule: B2
- binding to Bcl-w (Bcl-w ΔC10): binds purified Bcl-w with high (nM) affinity

Molecule: B3
- binding to BimEL (BimEL): interacts avidly with Bim

Molecule: B4
- fold reduction of binding against wtBH3 [3]: > 50 fold

Molecule: DLRPEIRIAQELRRIGDEFNETYTRR [wtBH3, 26-mer peptide spanning the BH3 domain of Bim]
- binding result [2]: binds
